Screens from PubChem.
TNF death inh = blocks TNF-alpha induced death of Jurkat FADD-/- cells. activation (protection from cell death), % at 10 µM. Jurkat FADD-/- TNF necroptosis rescue, ATP luminescence, 24 h; 0 = TNF only, 100 = no-TNF cells. 0.068% of 220,000 active;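 active = activation, meaning protection from cell death, of at least 50% relative to plate controls; inactive = activation below 50%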;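 also: necroptosis triggered by 40 ng/mL TNF-alpha added together with compound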
Rad51 HR inh = blocks human Rad51 in homologous recombination. Q06609. hRad51 DNA strand exchange, fluorescence dequenching. inhibition, % at 10 µM. 0.085% of 200,000 active. AID 1385;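 active = inhibition above 40% at the single screening dose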;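 also: 0% = DMSO control wells and 100% = blanks with heterologous ssDNA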
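System: human Rad51 nucleoprotein filaments preassembled on unlabelled ssDNA. Reagent: labelled 47-mer dsDNA for strand exchange. Schedule: 30-min compound preincubation and 15-min exchange, both room temperature. Measured by: FRET fluorescence dequenching, excitation 485 nm, emission 520 nm. Read-out: Fluorescence-based percent inhibition, control- and blank-normalised. Benchmarks: plate controls and plate blanks.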
Pf gamet viab = inhibitors of late stage P. falciparum gametocyte viability. AID 743093. P. falciparum stage V gametocytes, ATP luminescence, 24 h. 0.065% of 150,000 active. inhibition, % at 10.9 µM;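 active = inhibition above the mean plus 3 SD of compounds within the control limits, set per campaign, cut at about 38% in these data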;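 also: 0% = DMSO wells and 100% = medium only without gametocytes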
MDM2 E3 inh = Mdm2 E3 ligase (human) inhibition. Q00987. cell-based MDM2 ubiquitination luciferase reporter, 2 h; 0 = plate control, 100 = twice control, blank-subtracted. signal enhancement, % at 5 µM. 0.11% of 210,000 active. AID 1230;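 active = signal enhancement of 30% or more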;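 also: luminescence tracks abundance of the self-degrading MDM2-luciferase fusion protein; higher signal means inhibition of MDM2 E3 ligase activity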
Target sequence (Q00987 whole entry, looked up, the tested form may be a part): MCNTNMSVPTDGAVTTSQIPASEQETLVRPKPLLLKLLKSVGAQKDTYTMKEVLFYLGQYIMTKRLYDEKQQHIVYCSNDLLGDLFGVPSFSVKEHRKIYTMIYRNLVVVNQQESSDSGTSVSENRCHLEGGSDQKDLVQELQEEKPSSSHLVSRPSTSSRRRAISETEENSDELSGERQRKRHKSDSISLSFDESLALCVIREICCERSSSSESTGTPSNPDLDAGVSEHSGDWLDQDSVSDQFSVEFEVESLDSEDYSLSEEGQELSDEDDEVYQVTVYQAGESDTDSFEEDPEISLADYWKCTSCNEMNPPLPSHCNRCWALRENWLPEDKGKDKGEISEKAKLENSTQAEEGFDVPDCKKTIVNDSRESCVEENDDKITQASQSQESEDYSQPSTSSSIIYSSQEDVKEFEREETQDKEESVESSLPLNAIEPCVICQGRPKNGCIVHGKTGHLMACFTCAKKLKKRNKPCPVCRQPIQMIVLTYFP
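Material: stable MDM2–luciferase fusion reporter cells / Quantity: 2000 cells/well / Dosing: single 5 µM compound dose, 0.2% final DMSO / Buffer or medium: DMEM / Schedule: 4 h cell settling then 2 h compound exposure, 37 °C / Detection: luminescence with SteadyLite reagent, 15 min at room temperature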
zVAD death inh = L929 zVAD cell death inhibition. viability rescue, % at 10 µM. L929 zVAD necroptosis rescue, ATP luminescence, 24 h; with zVAD 60 µM. 0.38% of 220,000 active;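 active = activation, scaled between plate controls, above about 75%, limit read from the data; inactive = activation under that limit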;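 also: 0% = zVAD with DMSO and 100% = DMSO alone without zVAD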
zVAD necrop conf = confirmed blocker of zVAD induced death in L929 cells; shares compounds with zVAD death inh; L929 zVAD-induced necroptosis rescue, ATP luminescence, 24 h; activation (protection from necroptosis), % at 10 µM; 16% of 760 active; AID 463117;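 active = mean protection from necroptosis of at least 50% over duplicate tests; inactive = mean protection below 50%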;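 also: 0% = cells with zVAD alone and 100% = vehicle cells without zVAD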
* hit, by the source's call; . = no result shown. The list is not random: actives were taken first. Their share in the collection is about 0.58%.

SMILES	TNF death inh	Rad51 HR inh	Pf gamet viab	MDM2 E3 inh	zVAD death inh	zVAD necrop conf
CC(=O)c1cnc2cc(-c3ccc(C)cc3)nn2c1C	-2	-2	.	-24	1	.
Fc1cccc(Cl)c1/C=N/Nc1ccccn1	16	-1	-15	-2	83*	1
O=C(Nc1cccc(-c2csc(Nc3cccc(C(F)(F)F)c3)n2)c1)c1ccccc1	5	-7	-20	15	7	.
NC(=O)c1c(-c2ccccc2)oc2ccc(O)cc12	0	-7	.	0	85*	40
N#C/C(=C(/O)COC(=O)CCc1ccc(S(=O)(=O)N2CCOCC2)cc1)c1nc2ccccc2[nH]1	9	-14	-4	.	78*	13
O=C(Oc1ccc(-c2cnc3ccccc3n2)cc1)c1ccc(Cl)c([N+](=O)[O-])c1	0	6	.	-16	87*	2
O=C(O)C1Sc2[nH]c(=O)sc2C2c3ccc(O)cc3OC(=O)C12 (stereo not given)	0	-5	15	-5	1	.
CC(C)(C)NC(=O)Cn1nnc(-c2ccc(Cl)cc2)n1	0	5	7	-4	84*	2
COC(=O)c1c(NC(=O)CN2CCC(C(N)=O)CC2)c2c(C)cccc2n1C	0	3	-1	-10	0	.
CCOc1ccccc1CNCCOC	0	0	3	-91	0	.
O=C(CNC(=O)c1cccc(F)c1)N/N=C/c1cccc([N+](=O)[O-])c1	1	-3	-37	-3	0	.
CC(=O)/C(=C/c1ccccc1)C(=O)Nc1ccccc1C	-5	5	-18	-7	-1	.
COc1ccc(C(=O)/C=C/c2cn(CC(O)CN3CCOCC3)c3ccccc23)cc1 (stereo not given)	7	-24	.	-1	82*	38
C/C=C/C=C/C(=O)Nc1nccs1	11	.	3	-1	86*	4
CC(=O)N(C(C)=O)c1ncc2c([nH]c3ccccc32)c1C#N	-11	-1	.	-11	87*	44
NNC(=O)Cn1c(-c2ccccc2)cc2ccccc21	.	.	-1	.	.	.
Cn1nc(C(C)(C)C)cc1NC(=O)Nc1ccc(F)cc1F	3	.	-20	-7	9	.
O=C(Cn1nnc(-c2ccc(Cl)cc2)n1)NCC1CCCCC1	-4	2	20	-12	88*	44
Cc1ccc(NC(=O)COC(=O)c2ccc3c(c2)NC(=O)C2CCCN32)cc1 (stereo not given)	-2	-9	11	-18	83*	48
COCC(C)n1c(C)cc(C(=O)CSc2ncccn2)c1C (stereo not given)	1	-5	22	-29	0	.
Nc1ccn(Cc2ccc(F)cc2)n1	2	-134	5	-6	0	.
O=C(NCc1ccc(Cl)cc1)C(=O)Nc1nccs1	1	3	-12	-8	1	.
CC(C)(C)/C(O)=C/c1nc2ccccc2oc1=O	10	24	-6	-5	88*	8
CN=C1S/C(=C\c2cc(C)n(-c3ccccc3F)c2C)C(=O)N1C	-13	-6	.	-15	78*	6
O=c1c2c3c(sc2n(CCN2CCOCC2)c(=O)n1C1CCCCC1)CCCCC3	.	.	-10	.	.	.
COc1ccc([C@H]2CC(=O)C=C(c3ccc(Cl)c(Cl)c3)C2)cc1	.	.	-64	.	.	.
COc1cc2c(cc1OC)CN(C(=S)Nc1ccccc1Cl)CC2	1	3	5	-2	8	.
COc1ccc(-c2cc(C(=O)Nc3cc(OC)cc(C(=O)Nc4cccc(C(F)(F)F)c4)c3)[nH]n2)cc1	2	1	8	22	79*	3
COc1ccc(N2CCN(CC(=O)Nc3ccc(C)cc3)CC2)cc1	.	.	20	.	.	.
C=CCn1c(=NC(=O)c2ccc(S(=O)(=O)N3CCCc4ccccc43)cc2)sc2cc(S(N)(=O)=O)ccc21	0	-2	-10	16	0	.
